This passage reports inhibition of growth, IC50 and inhibition in vitro results from ChEMBL document CHEMBL4823270, “A first-in-class anticancer dual HDAC2/FAK inhibitors bearing hydroxamates/benzamides capped by pyridinyl-1,2,4-triazoles” (Eur J Med Chem, 2021).

Experiment [1] relates to A498. Description: Growth inhibition of human A498 cells at 10 uM incubated for 24 hrs by MTT assay relative to control. The class given is functional. Conditions: read-out: GI. Put shortly:
(§1)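 Cells seeded at 1 × 10^4 per well, cultured overnight, then exposed to 10 μM compound or DMSO (negative control) for 24 h. After a PBS wash, MTT (2 mg/ml) was added for 4 h at 37°C and formazan dissolved in DMSO. OD read at 570 nm. Growth inhibition = 1 − (OD treated/OD control); at least three independent experiments.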

Experiment [2] deals with Histone deacetylase 1 (Homo sapiens, UniProt Q13547). Description: Inhibition of human full-length recombinant HDAC1 preincubated for 5 mins followed by HDAC substrate addition and further incubated for 45 mins by fluorescence microplate reader assay.
Sequence of Histone deacetylase 1 (Q13547 whole entry): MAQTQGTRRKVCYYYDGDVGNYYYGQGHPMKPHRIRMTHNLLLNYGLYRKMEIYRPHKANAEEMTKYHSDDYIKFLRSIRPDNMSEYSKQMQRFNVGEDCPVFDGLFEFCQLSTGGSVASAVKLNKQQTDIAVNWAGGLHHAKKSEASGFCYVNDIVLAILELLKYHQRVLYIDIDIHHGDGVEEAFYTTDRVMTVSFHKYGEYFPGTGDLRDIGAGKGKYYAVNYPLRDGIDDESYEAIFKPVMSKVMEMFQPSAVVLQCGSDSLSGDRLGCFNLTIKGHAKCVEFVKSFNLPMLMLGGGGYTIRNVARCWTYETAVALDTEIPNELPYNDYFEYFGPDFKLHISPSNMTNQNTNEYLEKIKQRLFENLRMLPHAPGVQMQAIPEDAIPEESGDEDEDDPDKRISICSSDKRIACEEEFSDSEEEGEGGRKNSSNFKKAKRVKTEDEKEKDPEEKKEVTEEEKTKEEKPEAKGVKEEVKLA
The subject of experiment [3] is CAKI-1. The experiment can be described thus: Growth inhibition of human CAKI-1 cells at 10 uM incubated for 24 hrs by MTT assay relative to control. The conditions noted are these: read-out: GI. The class given is functional. An outline of the steps:
as §1
(Tetrazolium dyes change colour on reduction, which living cells bring about.)

In experiment [4] the target is Histone deacetylase 3 (Homo sapiens, UniProt O15379). The experiment can be described thus: Inhibition of human full-length recombinant HDAC3 preincubated for 5 mins followed by HDAC substrate addition and further incubated for 45 mins by fluorescence microplate reader assay.
Sequence of Histone deacetylase 3 (O15379 whole entry): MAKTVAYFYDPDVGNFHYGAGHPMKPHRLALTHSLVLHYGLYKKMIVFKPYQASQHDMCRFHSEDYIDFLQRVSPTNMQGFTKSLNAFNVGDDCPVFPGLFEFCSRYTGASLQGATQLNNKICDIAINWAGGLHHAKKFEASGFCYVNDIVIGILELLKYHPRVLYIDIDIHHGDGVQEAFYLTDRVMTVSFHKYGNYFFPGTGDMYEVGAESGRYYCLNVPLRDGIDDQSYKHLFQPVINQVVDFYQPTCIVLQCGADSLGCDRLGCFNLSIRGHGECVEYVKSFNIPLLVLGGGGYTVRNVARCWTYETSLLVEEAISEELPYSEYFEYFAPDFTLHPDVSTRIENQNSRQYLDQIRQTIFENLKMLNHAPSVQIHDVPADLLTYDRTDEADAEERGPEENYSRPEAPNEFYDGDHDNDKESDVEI
In experiment [5] the test system is HT-29. The experiment can be described thus: Growth inhibition of human HT-29 cells at 10 uM incubated for 24 hrs by MTT assay relative to control. It counts as functional. The conditions noted are these: read-out: GI. Put shortly:
as §1

Experiment [6] deals with A498. The experiment can be described thus: Antiproliferative activity against human A498 cells assessed as cell growth inhibition incubated for 24 hrs by MTT assay. The class given is functional, cell-based. The conditions noted are these: A498, 24 h.
Experiment [7] concerns HCT-116. Description: Growth inhibition of human HCT-116 cells at 10 uM incubated for 24 hrs by MTT assay relative to control. It counts as functional. Conditions: read-out: GI. Put shortly:
as §1

In experiment [8] the test system is KG-1. Description: Growth inhibition of human KG-1 cells at 10 uM incubated for 24 hrs by MTT assay relative to control. It counts as functional. Conditions: KG-1, 24 h. An outline of the steps:
as §1

Experiment [9] has as its target Focal adhesion kinase 1 (Homo sapiens, UniProt Q05397). Description: Inhibition of FAK (unknown origin) by FRET-based Z'-Lyte assay. An outline of the steps:
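Recombinant FAK kinase activity measured with the FRET-based Z'-LYTE format; the same platform was used for a kinase panel (FAK, FLT, FRK, IGF-1R, BTK). IC50 values determined.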

Experiment [10] has as its target T1, Protein deacetylase HDAC6 (Homo sapiens, UniProt Q9UBN7).
T1 sequence (Q9UBN7 whole entry): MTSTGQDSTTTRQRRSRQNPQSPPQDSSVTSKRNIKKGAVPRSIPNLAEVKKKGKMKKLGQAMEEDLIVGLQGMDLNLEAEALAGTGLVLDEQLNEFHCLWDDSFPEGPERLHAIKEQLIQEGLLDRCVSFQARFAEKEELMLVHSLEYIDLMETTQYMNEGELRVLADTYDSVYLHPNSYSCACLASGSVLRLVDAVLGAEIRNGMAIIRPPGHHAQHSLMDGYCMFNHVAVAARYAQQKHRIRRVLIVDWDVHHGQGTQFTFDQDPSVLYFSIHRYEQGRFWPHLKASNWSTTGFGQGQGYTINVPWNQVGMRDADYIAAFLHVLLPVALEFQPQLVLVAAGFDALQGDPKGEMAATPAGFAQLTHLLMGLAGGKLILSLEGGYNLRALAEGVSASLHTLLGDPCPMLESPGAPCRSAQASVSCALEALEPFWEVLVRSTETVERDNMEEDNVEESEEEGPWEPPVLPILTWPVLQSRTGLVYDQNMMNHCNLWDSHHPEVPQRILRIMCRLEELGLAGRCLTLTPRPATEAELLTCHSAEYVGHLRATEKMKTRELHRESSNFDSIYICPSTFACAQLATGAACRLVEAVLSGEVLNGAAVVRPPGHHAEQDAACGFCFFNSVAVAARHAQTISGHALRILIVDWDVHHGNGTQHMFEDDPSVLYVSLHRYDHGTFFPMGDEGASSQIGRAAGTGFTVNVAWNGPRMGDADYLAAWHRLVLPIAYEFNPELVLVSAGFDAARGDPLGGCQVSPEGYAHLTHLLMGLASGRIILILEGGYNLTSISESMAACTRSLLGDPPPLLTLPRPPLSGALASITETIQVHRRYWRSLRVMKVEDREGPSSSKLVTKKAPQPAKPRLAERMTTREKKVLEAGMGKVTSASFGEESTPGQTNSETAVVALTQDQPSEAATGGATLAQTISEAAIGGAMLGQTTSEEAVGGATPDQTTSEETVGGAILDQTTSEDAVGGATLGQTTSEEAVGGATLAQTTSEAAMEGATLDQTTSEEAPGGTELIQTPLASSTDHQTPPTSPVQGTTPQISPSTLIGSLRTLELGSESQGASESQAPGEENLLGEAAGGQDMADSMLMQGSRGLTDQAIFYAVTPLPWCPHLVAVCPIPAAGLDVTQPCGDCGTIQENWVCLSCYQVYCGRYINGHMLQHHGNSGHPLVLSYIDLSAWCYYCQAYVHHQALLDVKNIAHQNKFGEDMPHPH
Description: Inhibition of human full-length recombinant HDAC6 preincubated for 5 mins followed by HDAC substrate addition and further incubated for 45 mins by fluorescence microplate reader assay.

Experiment [11] concerns K562. Description: Growth inhibition of human K562 cells at 10 uM incubated for 24 hrs by MTT assay relative to control. Conditions: read-out: GI. It counts as functional. An outline of the steps: as §1
Experiment [12] deals with T2, Histone deacetylase 8 (Homo sapiens, UniProt Q9BY41).
T2 sequence (Q9BY41 whole entry): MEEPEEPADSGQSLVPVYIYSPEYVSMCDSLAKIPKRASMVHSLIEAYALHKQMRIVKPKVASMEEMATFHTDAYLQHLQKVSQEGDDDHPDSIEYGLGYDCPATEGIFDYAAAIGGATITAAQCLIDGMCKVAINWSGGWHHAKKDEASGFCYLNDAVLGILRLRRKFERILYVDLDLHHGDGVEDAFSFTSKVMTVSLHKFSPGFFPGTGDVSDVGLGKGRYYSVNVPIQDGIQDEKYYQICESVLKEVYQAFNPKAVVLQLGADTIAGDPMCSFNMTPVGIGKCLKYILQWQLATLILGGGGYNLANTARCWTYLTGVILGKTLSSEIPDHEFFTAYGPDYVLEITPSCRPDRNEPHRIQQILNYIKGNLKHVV
Description: Inhibition of human full-length recombinant C-terminal His-tagged HDAC8 expressed in baculovirus infected Sf9 insect cells preincubated for 5 mins followed by HDAC substrate addition and further incubated for 45 mins by fluorescence microplate reader assay.

Experiment [13] concerns CAKI-1. The experiment can be described thus: Antiproliferative activity against human CAKI-1 cells assessed as cell growth inhibition incubated for 24 hrs by MTT assay. The conditions noted are these: CAKI-1, 24 h. The class given is functional, cell-based.
Experiment [14] concerns the target Histone deacetylase 2 (Homo sapiens, UniProt Q92769). The experiment can be described thus: Inhibition of human full-length recombinant HDAC2 preincubated for 5 mins followed by HDAC substrate addition and further incubated for 45 mins by fluorescence microplate reader assay.

Structures are written as SMILES. pIC50: −log10 of the molar value.

Sequence of Focal adhesion kinase 1 (Q05397 whole entry): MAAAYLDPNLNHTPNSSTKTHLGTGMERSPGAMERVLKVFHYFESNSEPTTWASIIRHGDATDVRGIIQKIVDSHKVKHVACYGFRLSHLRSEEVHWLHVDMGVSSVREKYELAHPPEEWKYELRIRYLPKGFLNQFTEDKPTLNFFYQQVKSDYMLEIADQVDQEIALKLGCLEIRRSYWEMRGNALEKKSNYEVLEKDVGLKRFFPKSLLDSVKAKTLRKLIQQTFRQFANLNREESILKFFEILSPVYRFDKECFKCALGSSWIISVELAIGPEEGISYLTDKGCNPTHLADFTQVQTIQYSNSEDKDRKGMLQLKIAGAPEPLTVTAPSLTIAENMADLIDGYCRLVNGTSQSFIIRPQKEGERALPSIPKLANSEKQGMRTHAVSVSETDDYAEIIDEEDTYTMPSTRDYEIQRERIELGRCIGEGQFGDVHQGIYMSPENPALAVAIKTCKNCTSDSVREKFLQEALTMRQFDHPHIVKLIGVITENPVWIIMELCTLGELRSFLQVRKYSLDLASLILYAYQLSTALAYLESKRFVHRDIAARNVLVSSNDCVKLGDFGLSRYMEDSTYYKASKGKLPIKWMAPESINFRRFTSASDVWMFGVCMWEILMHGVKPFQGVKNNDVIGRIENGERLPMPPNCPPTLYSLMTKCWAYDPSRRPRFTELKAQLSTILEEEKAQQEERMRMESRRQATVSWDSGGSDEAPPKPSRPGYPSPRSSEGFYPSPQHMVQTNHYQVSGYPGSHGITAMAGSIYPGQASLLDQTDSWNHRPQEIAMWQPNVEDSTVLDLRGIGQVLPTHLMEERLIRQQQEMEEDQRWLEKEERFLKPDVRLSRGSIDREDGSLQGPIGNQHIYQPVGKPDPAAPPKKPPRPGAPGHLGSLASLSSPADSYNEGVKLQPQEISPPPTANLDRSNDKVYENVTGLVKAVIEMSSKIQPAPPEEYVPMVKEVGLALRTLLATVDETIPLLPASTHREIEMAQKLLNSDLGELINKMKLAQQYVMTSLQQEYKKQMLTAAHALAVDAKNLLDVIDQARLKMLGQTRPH
Sequence of Histone deacetylase 2 (Q92769 whole entry): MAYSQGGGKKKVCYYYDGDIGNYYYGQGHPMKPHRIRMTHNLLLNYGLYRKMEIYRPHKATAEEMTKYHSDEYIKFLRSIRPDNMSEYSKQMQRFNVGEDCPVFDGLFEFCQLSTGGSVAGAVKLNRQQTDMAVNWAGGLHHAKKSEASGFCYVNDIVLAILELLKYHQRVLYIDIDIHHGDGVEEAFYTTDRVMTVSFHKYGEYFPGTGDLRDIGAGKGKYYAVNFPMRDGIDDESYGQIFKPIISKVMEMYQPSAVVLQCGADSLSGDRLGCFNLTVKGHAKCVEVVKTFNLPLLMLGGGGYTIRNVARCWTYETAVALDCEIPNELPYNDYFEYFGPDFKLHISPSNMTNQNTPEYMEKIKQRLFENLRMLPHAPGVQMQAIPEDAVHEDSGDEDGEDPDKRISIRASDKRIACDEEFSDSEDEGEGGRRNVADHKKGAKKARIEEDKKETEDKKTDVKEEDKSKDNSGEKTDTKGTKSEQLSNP

As usually defined, the pIC50 is the IC50 on a negative log10 scale, so that one unit is a factor of ten. For the molecule `C=CCn1c(SCCCCCC(=O)O)nnc1-c1ccncc1`, the inhibition of growth at 10 µM in experiment [1] came out at 11.4%; in experiment [3] it was 3.25%; in [5], 21.2%; in experiment [7] it was 16.2%; in experiment [11], 2.95%. Also, the pIC50 was 4.01 in [2]; 3.61 in [4]; 4.07 in [6]; 6.91 in experiment [9]; < 3.52 in [10]; < 3.52 in [12]. Moreover, the pIC50 in experiment [13] was 3.78; in [14], 4.99. For the same molecule, in experiment [8], the inhibition in vitro at 10 µM was 15.4%.

On to `CCn1c(SCc2ccc(C(=O)Nc3ccccc3N)cc2)nnc1-c1ccncc1`, for which the inhibition of growth at 10 µM in experiment [1] is 1.18%; in experiment [3], 12.1%; in experiment [5] it was 1.22%; in experiment [7], 1.85%; in experiment [11] it was 8.67%. Also, the pIC50 in experiment [2] was < 3.52; in [4], < 3.52; in [6], 3.91; in [9] it was 6.95; in experiment [10], < 3.52; in [12], < 3.52. Moreover, the pIC50 in experiment [13] is 4.09; in [14], 4.40. This molecule had an inhibition in vitro at 10 µM in [8] of 5.91%.

Turning to `C=CCn1c(SCCCCCC(=O)NO)nnc1-c1ccncc1`, the inhibition of growth at 10 µM was 11.1% in experiment [1]; 8.62% in experiment [3]; 41.3% in experiment [5]; 2.07% in experiment [7]; 16.1% in [11]. For the same molecule, the pIC50 in experiment [2] is < 3.52; in experiment [4] it was 3.65; in experiment [6], 4.12; in [9], 6.72; in [10], 3.54; in experiment [12] it was 4.96. The pIC50 in experiment [13] was 4.05; in experiment [14], 4.93. The inhibition in vitro at 10 µM in experiment [8] is 5.91%.

In the case of `CCn1c(SCCCCCC(=O)NO)nnc1-c1ccncc1`, the inhibition of growth at 10 µM came out at 5.26% in [1]; 2.06% in experiment [3]; 9.15% in experiment [5]; 21.4% in experiment [7]; 4.09% in [11]. Moreover, the pIC50 was 4.12 in experiment [2]; < 3.52 in experiment [4]; 3.83 in [6]; 6.91 in experiment [9]; 3.57 in [10]; < 3.52 in [12]. The pIC50 in experiment [13] is 3.95; in experiment [14] it was 4.54. For the same molecule, the inhibition in vitro at 10 µM in [8] was 17.3%.

As for `Nc1ccccc1NC(=O)c1ccc(CSc2nnc(-c3ccncc3)n2-c2ccccc2)cc1`, the inhibition of growth at 10 µM stood at 72.5% in experiment [1]; 66.9% in experiment [3]; 37.9% in experiment [5]; 45.4% in [7]; 19.6% in experiment [11]. Moreover, the pIC50 in experiment [2] was 4.66; in [4] it was 3.95; in experiment [6], 5.21; in experiment [9] it was 7.02; in experiment [10] it was 5.02; in experiment [12], 5.27. The pIC50 in [13] and in experiment [14] was 5.08 throughout. This molecule also came in with an inhibition in vitro at 10 µM in experiment [8] of 47.3%.

For the molecule `CCn1c(SCc2ccc(C(=O)NO)cc2)nnc1-c1ccncc1`, the inhibition of growth at 10 µM was 1.67% in experiment [1]; 9.34% in experiment [3]; 8.34% in experiment [5]; 1.03% in experiment [7]; 14.3% in experiment [11]. Besides, the pIC50 is < 3.52 in experiment [2]; 3.76 in [4]; 3.69 in experiment [6]; 6.59 in experiment [9]; < 3.52 in experiment [10]; < 3.52 in experiment [12]. For the same molecule, the values for the pIC50 in experiment [13] and in [14] were 3.49 and 4.52, respectively. The same molecule had an inhibition in vitro at 10 µM in [8] of 7.12%.

Turning to `C=CCn1c(SCc2ccc(C(=O)Nc3ccccc3N)cc2)nnc1-c1ccncc1`, the inhibition of growth at 10 µM in experiment [1] came out at 97.1%; in experiment [3], 94.8%; in experiment [5], 70.7%; in experiment [7], 80.5%; in [11], 90.1%. The pIC50 is 4.93 in experiment [2]; 4.38 in experiment [4]; 5.85 in [6]; 7.81 in experiment [9]; 5.00 in experiment [10]; 4.65 in experiment [12]. The pIC50 in experiment [13] is 5.80; in experiment [14] it was 5.89. This molecule showed an inhibition in vitro at 10 µM in [8] of 87.5%.

As for `Nc1ccccc1NC(=O)CCCCCSc1nnc(-c2ccncc2)n1-c1ccccc1`, the inhibition of growth at 10 µM is 4.67% in [1]; 1.65% in experiment [3]; 9.64% in experiment [5]; 24.5% in experiment [7]; 15.1% in [11]. Besides, the pIC50 in experiment [2] is 3.59; in [4], < 3.52; in experiment [6] it was 3.47; in experiment [9] it was 6.51; in experiment [10] it was 3.80; in [12] it was < 3.52. The pIC50 in [13] is 3.67; in experiment [14], 4.41. Further, the inhibition in vitro at 10 µM in experiment [8] came to 34.9%.

In the case of `O=C(O)CCCCCSc1nnc(-c2ccncc2)n1-c1ccccc1`, the inhibition of growth at 10 µM came out at 89.3% in experiment [1]; 94.8% in experiment [3]; 80.5% in experiment [5]; 78.5% in [7]; 72.7% in experiment [11]. In addition, the negative logarithm of the IC50 (pIC50) in experiment [2] is 5.05; in experiment [4] it was 4.68; in experiment [6] it was 5.63; in experiment [9] it was 7.44; in experiment [10], 4.96; in experiment [12], 4.96. Besides, the pIC50 is 5.72 in experiment [13] and 6.19 in experiment [14]. The molecule further gave an inhibition in vitro at 10 µM in experiment [8] of 67.2%.
